An excerpt weighted towards active compounds, which were near 8.8% of everything screened.
S1P1 ag pot – agonists and agonism potentiators of human S1P1 receptor. P21453. hit rate 0.57% among 56,000. S1P1 CRE-bla cells, forskolin, beta-lactamase FRET, potentiator mode; S1P1 agonist co-added at EC20, 2 nM; 100% = saturating reference agonist, 0% = basal. activation, % at 9.5 µM;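 active = activation above a cutoff set at the mean activation of all tested compounds plus 3 SD, cut at about 54% in these data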;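 also: forskolin at 4 µM as EC80 and the EC20 agonist is SEW2871; 100% = SEW2871 at its EC100 plus forskolin at EC80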
S1P3 agonist – activates the human S1P3 receptor; hit rate 0.1% among 60,000; S1P3 NFAT-BLA reporter cells, agonism, FRET ratio; relative to 1 µM S1P, basal subtracted; Q99500; activation, % at 4.5 µM;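 active = activation above the screen-wide mean plus 3 SD, cut at about 4.5% in these data, passing the limit was not always enough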
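Assay system: CHO cells stably expressing human S1P3, Gα16 and NFAT-β-lactamase reporter. Timing: overnight plating, 4 h compound 37 °C, 2 h substrate RT. Signal: β-lactamase FRET emission ratio 460/535 nm. Measure: percent activation versus median 1 µM S1P response, basal-subtracted, per plate. Repeats: primary screen single test, confirmation screen in triplicate.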
SF-1 act – activators of human nuclear receptor SF-1 | Q13285 | CHO-K1 Gal4-SF-1 LBD luciferase reporter; % increase over DMSO SF-1-specific signal | activation, % at 10 µM | hit rate 1.9% among 65,000 | AID 522;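 active = activation above the mean activation of all tested compounds plus 3 SD, cut at about 50% in these data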
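Material: CHO-K1 cells with Gal4–hSF-1 LBD chimera plus Gal4-driven luciferase / Input: 4,000 CHO-K1 cells per well / Incubation: compound exposure 20 h at 37 °C / Signal: luminescence read 15 min after SteadyLite luciferase reagent, after room-temperature equilibration / Read-out: percent activation versus DMSO / Benchmarks: DMSO negative control and −SF1 background wells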
M1 agonist – M1 muscarinic receptor agonism; CHO-M1 cells, Fluo-4 calcium fluorescence, agonist mode; active compounds read high; B-score at 10 µM; hit rate 3% among 64,000; AID 626;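 active = fluorescence rise, raw or as B-score row- and column-corrected plate score, outside the 99.7% band of its plate's samples, either direction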
RORA act – activates the human nuclear receptor RORA. P35398. CHO-K1 Gal4-RORA LBD luciferase reporter, luminescence; percent increase over mock-subtracted basal signal. activation, % at 10 µM. hit rate 1.5% among 65,000. AID 560;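 active = activation above the mean of all tested compounds plus 3 SD, cut at about 49% in these data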;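 also: 0% = DMSO-treated RORA cells and 100% = added signal equal to DMSO minus mock-transfected cells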
Target sequence (P35398 whole entry, looked up, the tested form may be a part): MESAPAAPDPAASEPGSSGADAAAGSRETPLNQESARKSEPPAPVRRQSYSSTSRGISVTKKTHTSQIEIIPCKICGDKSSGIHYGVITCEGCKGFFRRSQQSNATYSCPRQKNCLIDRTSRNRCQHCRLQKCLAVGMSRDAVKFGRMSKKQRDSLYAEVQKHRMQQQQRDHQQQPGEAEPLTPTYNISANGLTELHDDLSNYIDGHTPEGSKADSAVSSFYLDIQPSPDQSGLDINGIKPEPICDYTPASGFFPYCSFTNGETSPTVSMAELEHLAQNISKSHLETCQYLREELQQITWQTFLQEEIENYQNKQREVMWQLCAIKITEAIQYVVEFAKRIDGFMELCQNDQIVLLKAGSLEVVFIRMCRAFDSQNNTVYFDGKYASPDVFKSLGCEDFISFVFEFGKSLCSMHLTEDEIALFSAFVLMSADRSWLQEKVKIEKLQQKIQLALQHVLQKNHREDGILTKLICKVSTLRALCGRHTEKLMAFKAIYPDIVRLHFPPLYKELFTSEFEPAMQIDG
M1 antagonist – blocks the rat M1 muscarinic receptor response to acetylcholine; P08482; CHO-M1 cells, Fluo-4 calcium, ACh EC80 antagonist mode; active compounds read low; B-score at 10 µM; hit rate 3.4% among 64,000; AID 628;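 active = calcium fluorescence response, raw or row-and-column corrected B-score, differing from the plate sample mean either way at a set confidence level, mostly lower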
M1 antag conf – confirmation of rat M1 muscarinic receptor antagonists | shares compounds with M1 antagonist | CHO-M1 cells, Fluo-4 calcium, ACh EC80 antagonism; active compounds read low | calcium response (max-min fluorescence) at 10 µM | hit rate 43% among 1,700;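 active = calcium response below the same-plate mean of wells given acetylcholine alone at its 80%-effect dose, minus 3 SD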;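 also: raw fluorescence intensity difference in arbitrary instrument units and not normalized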
mGluR4 antag – mGluR4 (human) activity, M1 antagonist secondary assay; shares compounds with M1 antagonist; fluorescence response (max-min) at 10 µM; CHO-mGluR4 calcium flux, Fluo-4 fluorescence, glutamate EC80; active compounds read low; hit rate 0.9% among 1,700; AID 678;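 active = fluorescence response below the plate's average for near-maximal glutamate wells, less 3 SD of those wells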;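 also: raw unnormalized fluorescence span taken in the window right after glutamate addition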
* hit, by the source's call; · = no result given.

SMILES	S1P1 ag pot	S1P3 agonist	SF-1 act	M1 agonist	RORA act	M1 antagonist	M1 antag conf	mGluR4 antag
COC(=O)[C@H](C)NC(=O)Nc1ccc(Oc2ccccc2)cc1	-11	-1	4	-0.043	-2	0.77	·	·
Cc1ccc(S(=O)(=O)N(C)CCCC(=O)N2CCN(C=O)CC2)cc1	-17	0	3	-1.7	6	0.58	·	·
Cc1ccccc1Cn1c(=N)n(CC(=O)c2ccco2)c2ccccc21	-26	0	-2	-0.42	-23	-0.58	·	·
Cc1ccc(Cn2c(SCCN3CCCCC3)nc3c2c(=O)n(C)c(=O)n3C)cc1	-4	-2	-8	-2	11	-3.9*	267*	247
COCCCNc1oc(-c2ccccc2OC)nc1C#N	-2	0	-7	0.58	0	0.016	·	·
COc1ccccc1CN1CCCC(C(=O)N(C)Cc2ccccc2)C1 (stereo not given)	17	-2	-2	-0.56	1	-3.8*	513*	227
COC(=O)c1cc2sccc2n1Cc1nc(-c2ccc(OC)cc2)oc1C	-16	-1	-20	0.23	-20	-2.6*	508	232
CC1CCCN(c2nc3ccsc3c(=O)s2)C1 (stereo not given)	·	·	40	0.092	60*	-7.2*	273*	201
C=CCn1c(N)c(C(=O)NCCC2=CCCCC2)sc1=S	·	·	31	-0.31	45	0.041	·	·
CC1CCCCN1CCNC(=O)c1cc2c(-c3ccccc3F)nn(C)c2s1 (stereo not given)	-30	0	14	-0.1	3	-5.5*	374*	207
COc1ccccc1Nc1nc(N)nc(CN2CCC(Cc3ccccc3)CC2)n1	-28	0	14	-0.3	-5	-2.4*	452*	228
CCOc1ccc(OCC)c(C2C(C#N)=C(N)N(c3cccnc3)C3=C2C(=O)CC(C)(C)C3)c1 (stereo not given)	·	0	12	1.1	-14	0.19	·	·
CCOc1ccc(-c2nc(CSCC(=O)NCCN3CCOCC3)c(C)o2)cc1	-10	-2	-65	0.47	-71	0.011	·	·
COc1ccccc1C(c1nnnn1C1CCCC1)N1CCN2CCCC2C1 (stereo not given)	6	0	-13	0.93	-4	-3.8*	473*	251
O=S(=O)(Nc1nc2ccccc2[nH]1)c1ccccc1	-13	-1	-10	0.01	-38	-5.1*	394*	246
COc1ccccc1-n1c(C)nnc1SCC(=O)Nc1cccc(C(C)=O)c1	4	0	5	-0.52	3	-2.7*	649	226
CCOC(=O)C1=C(C)N2C(=C(C#N)[C@@H]1c1ccc(C(=O)OC)cc1)SC[C@@]2(O)C(C)(C)C	4	0	-9	-0.57	16	-0.21	·	·
COc1ccc(-n2nnc3c(SCC(=O)OCc4ccccc4)ncnc32)cc1	-6	-1	-2	-0.52	-8	-0.32	·	·
CCN(CC)c1ccc(C2C(C(=O)OCCOC(C)C)=C(C)NC3=C2C(=O)CCC3)cc1 (stereo not given)	0	-1	5	-0.059	-9	-11*	144*	236
CCOC(=O)Nc1ccc2c(c1)N(C(=O)CCN1CCOCC1)c1ccccc1S2=O (stereo not given)	32	0	-12	-0.61	-25	-10*	55*	240
CC(C)(C)OC(=O)N1CCC[C@H]1c1nnc(SCc2ccccc2F)o1	2	-1	-16	0.46	7	-0.79	·	·
CN(Cc1ccccc1)Cc1nc2c(c(=O)n(C)c(=O)n2C)n1Cc1ccc(F)cc1	-10	-2	-11	0.3	-3	-2.6*	657	223
N#CC1=C(N)SC(N)=C(C#N)C1CCc1ccccc1	2	2	-21	1.2	-18	-4.6*	683	260
COc1cc(/C=N/n2nnnc2N)ccc1O	0	-4	-4	-0.12	-10	-0.74	·	·
Cc1cc(NC(=O)CN2CCN(c3ccccc3O)CC2)no1	·	·	7	0.027	11	-1	·	·
COc1ccc(Oc2coc3c(CN(C)C)c(O)ccc3c2=O)cc1	·	·	6	-0.058	-2	-3.7*	445*	211
